Many of the other results were omitted from the sample, so hits are more common in it than they were.
Insulin prom act: activators of insulin promoter-driven GFP, primary screen, imaging, TRM-6 cells (human fetal islet line), eGFP reporter, cell count; plate-scaled: unstimulated 0, stimulated control 100; activation, % at 2 µM; actives 0.81% (n = 130,000); AID 1296, 2008;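 active = activation at 2 µM above a set limit, confirmed on inspection of the cell images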;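 also: share of cells whose green reporter signal exceeds an intensity cutoff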
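Assay system: TRM-6 insulin promoter–eGFP reporter cells / Input: 1,000 cells per well / Medium: Low-glucose (5.5 mM) medium with tamoxifen / Also added: tamoxifen inducer, 0.75 µM, in seeding medium / Timing: overnight tamoxifen, then two-day compound incubation at 37 °C / Signal: automated fluorescence imaging of paraformaldehyde-fixed, Hoechst-counterstained cells, green channel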
An asterisk follows results filed as active.

SMILES | Insulin prom act
Cc1cccc(C(=O)NN2S(=O)(=O)c3ccccc3S2(=O)=O)c1 | 8.1
Cc1c(Cl)c(-c2n[nH]c(=S)n2Cc2ccco2)nn1C | 8.5
O=C(NCc1cccnc1)C1c2ccccc2C(=O)N1C1CCCCCCC1 (stereo not given) | 156.3*
CC1(C)C(N(O)C(=O)Nc2ccc(Cl)cc2)N(c2ccc(Cl)cc2)C(=O)N1CC(=O)NN (stereo not given) | 0.0
O=S(=O)(NCC1CCCO1)c1cccc(S(=O)(=O)N2CCCC2)c1 (stereo not given) | 0.0
O=S(=O)(c1ccccc1)N1CCN=C1SCc1ccccc1 | 0.0
Cc1ccc(NC(=O)c2ccncc2)cc1[N+](=O)[O-] | 2.0
COc1ccc(N2CCN(C(CNC(=O)C(C)(C)C)c3cccnc3)CC2)cc1 (stereo not given) | 5.9
CCn1c(CC(=O)Nc2ccccc2)nnc1SCC(=O)Nc1ccccc1C(=O)OC | -8.3
O=C(O)c1ccc(C(=O)Nc2cccc(NC(=O)C3CCCO3)c2)cc1 (stereo not given) | -5.7
CSc1nccc(-c2nn(-c3ccc(C)cc3)ccc2=O)n1 | -8.3
CCOC(=O)C1(Cc2ccccc2)CCN(Cc2ccon2)CC1 | 6.7
Cc1cc(C)c(OCC(=O)N/N=C/c2ccc3c(c2)OCO3)c(C)c1 | -6.9
C[C@H](CO)NC(=O)[C@H](C)[C@H]1C[C@]1(C)[C@H](NC(=O)OCc1ccccc1)c1ccccc1 | 0.0
CCn1c(=O)n(CC)c2cc(S(N)(=O)=O)c(C)cc21 | 525.0*
COc1ccc(/C=C2\CC/C(=C\c3ccc(OC)c(OC)c3)C2=O)cc1OC | -8.3
O=C(Cn1c(=O)oc2ccccc21)c1ccccc1 | -72.6
CC(=O)Nc1nc2ccccc2n1CCN1CCOCC1 | 2.8
COC(=O)c1ccccc1NC(=S)N(Cc1ccc2c(c1)OCO2)Cc1cc2ccc(OC)cc2[nH]c1=O | 107.7
COc1ccccc1/C=C/C(=O)OCC(=O)c1c(N)n(C)c(=O)n(C)c1=O | 6.7
CCOc1ccc(N2C(=O)/C(=C/c3cccs3)N(C)C2=S)cc1 | 0.0
NC(=O)C1(N2CCCCC2)CCN(CC(=O)Nc2ccccc2-c2ccccc2)CC1 | 105.9
O=C(/C=C/c1ccc(S(=O)(=O)N2CCOCC2)cc1)NCc1ccc(Cl)cc1 | 3.6
CN(CC(=O)N1CCCCCC1)S(=O)(=O)c1ccc(F)cc1 | -3.7
CCOC(=O)c1c(NC(=O)CSc2nnc(C)s2)sc2c1CCC(CC)C2 (stereo not given) | 3.2
SMILES | Insulin prom act
S=C1NCCc2ccccc2C1c1ccccc1Cl (stereo not given) | 468.8*
O=C(Nc1c(C(=O)NCc2ccco2)cnn1-c1ccccc1)c1cccc(F)c1 | 287.0*
COC(=O)c1sccc1-c1ccc(C(=O)Nc2cccc(Cl)c2)o1 | 80.0*
O=C(Cc1c[nH]c2ccccc12)NCc1ccc(Cl)cc1Cl | 0.0
Cn1c(=O)[nH]c(=O)c2c1nc(CN1CCN(c3ccc(F)cc3)CC1)n2CCc1ccccc1 | 328.6
FC(F)(F)c1cc(-c2ccco2)nc(NCCc2ccccc2)n1 | -7.9
COc1ccc(-c2nc(CS(=O)CC(=O)NCCCN3CC(C)CC(C)C3)c(C)o2)cc1OC (stereo not given) | -7.1
C=CCSc1nn2c(=O)c3ccccc3nc2s1 | 130.0*
CCc1ccc(-c2nc(CN3CCCC(C(=O)NCCc4ccc(OC)c(OC)c4)C3)c(C)o2)cc1 (stereo not given) | 121.4*
CN1CC=C2C(C#N)=C(N)C(C#N)(C#N)[C@H](c3cccc(Cl)c3)C2C1 (stereo not given in full) | 7.1
COc1ccc(S(=O)(=O)Nc2ccccc2C)cc1 | 4.2
N/C(=N\OC(=O)CCc1ccccc1)c1ccc(Br)cc1 | 9.7
Cc1ccc(-c2nc(NCc3ccco3)n(S(C)(=O)=O)n2)cc1 | -7.7
O=C(Nc1cccc(C(F)(F)F)c1)C12CC3CC(CC(C3)C1)C2 | 4.8
Cc1cc(C)n(-c2cc(C)c(C)cc2Br)n1 | 131.8*
COc1ccccc1N1CCN(C(=O)c2ccc(S(=O)(=O)N3CCCCCC3)cc2)CC1 | 161.5
O=C(CCCNS(=O)(=O)c1ccc(Cl)c(Cl)c1)NCCc1ccccn1 | 6.7
CCSc1nc(-c2ccc(OC)cc2)n(-c2nc3ccccc3s2)n1 | 188.9
N#Cc1c(C(F)(F)F)cc(-c2ccccc2)nc1SCc1nc(N)nc(N2CCOCC2)n1 | 250.9*
CCOc1ccccc1N(CC(=O)Nc1ccc(S(=O)(=O)N2CCOCC2)cc1)S(=O)(=O)c1ccc(Cl)cc1 | 6.9
CC(=O)OC(C(=O)NC1CCCCC1)c1cccc(C)c1 (stereo not given) | 0.0
COc1cc(-c2nc(CN3CCN(CC(C)C)C(=O)[C@@H]3C)c(C)o2)ccc1F | 269.6*
CN(C)/C=C(\C#N)C(=O)N/N=C/c1ccccc1 | 0.0
Cc1ccc(S(=O)(=O)NCCCN2CCOCC2)c(C)c1 | 9.7
CC1CCCN(C(C(=O)NC2CCCCC2)c2cc3c(cc2[N+](=O)[O-])OCO3)C1 (stereo not given) | 6.9
CCN(C(=O)COC(=O)/C=C/c1ccc(O)c(OC)c1)C1CCS(=O)(=O)C1 (stereo not given) | -9.8
CN1/C(=C\C(=O)Nc2ccc(Br)cc2)C(C)(C)c2ccccc21 | 0.0
